# ASAP1 inh: inhibitors of human ASAP1 ArfGAP activity; Q9ULH1; ASAP1-stimulated ARF1 GTP hydrolysis, GDP FP detection; inhibition, % at 16.5 µM; 0.19% of 360,000 active; in the data active = inhibition above about 25%;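 also: 0% = vehicle with enzyme and substrate and 100% = no enzyme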
# Target sequence (Q9ULH1 325-724 limits assumed): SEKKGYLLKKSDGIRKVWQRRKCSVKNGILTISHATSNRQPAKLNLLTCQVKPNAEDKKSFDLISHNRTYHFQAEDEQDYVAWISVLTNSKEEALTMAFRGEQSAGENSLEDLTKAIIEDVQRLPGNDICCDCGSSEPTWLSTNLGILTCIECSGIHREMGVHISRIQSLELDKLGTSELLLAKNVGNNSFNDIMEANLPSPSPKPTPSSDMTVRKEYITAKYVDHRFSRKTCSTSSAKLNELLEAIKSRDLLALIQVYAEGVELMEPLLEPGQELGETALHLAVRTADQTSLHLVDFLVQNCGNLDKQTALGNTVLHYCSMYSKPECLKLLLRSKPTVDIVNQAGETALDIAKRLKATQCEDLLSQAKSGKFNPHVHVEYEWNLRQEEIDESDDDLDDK
# PAFAH1B3 FP inh: blocks human PAF acetylhydrolase 1B catalytic subunit 3; Q15102; recombinant PAFAH1B3, FP-rhodamine probe, fluorescence polarization; 0.28% of 340,000 active; inhibition, % at 3.39 µM;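 active = inhibition above the screen-wide average of all tested compounds plus 3 SD, cut at about 25% in these data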;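 also: 0% = enzyme with DMSO only and 100% = wells lacking PAFAH1B3 protein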
# PAFAH2 FP inh: PAFAH2 (human) inhibition. 0.99% of 340,000 active. inhibition, % at 3.39 µM. recombinant PAFAH2, FP-rhodamine activity probe, fluorescence polarization;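 active = inhibition above the mean over all tested compounds plus 3 SD, cut at about 30% in these data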;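 also: inhibitors block probe labeling of enzyme so polarization drops; 0% = enzyme with DMSO and 100% = wells lacking PAFAH2 protein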
# pPAFAH inh: pPAFAH (human) enzyme inhibition | Q13093 | recombinant pPAFAH, FP-rhodamine probe fluorescence polarization | inhibition, % at 3.39 µM | 1.5% of 330,000 active | AID 463082;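 active = inhibition above the mean inhibition across the screen plus 3 SD, cut at about 25% in these data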;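 also: inhibitors block binding of the rhodamine activity-based probe so polarization drops; 0% = enzyme with DMSO and 100% = wells lacking pPAFAH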
# PAFAH1B2 FP inh: blocks human PAF acetylhydrolase 1b catalytic subunit 2 | P68402 | recombinant PAFAH1B2, FP-rhodamine activity probe, fluorescence polarization | inhibition, % at 3.39 µM | 1.2% of 340,000 active;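 active = inhibition above the mean of all tested compounds plus 3 SD, cut at about 24% in these data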;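 also: 0% = enzyme with DMSO and 100% = wells lacking PAFAH1B2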
# ARFGAP1 inhibitor: inhibits rat ARF GTPase activating protein 1. 0.26% of 360,000 active. Q62848. Arfgap1-stimulated ARF1 GTP hydrolysis, GDP FP detection. inhibition, % at 16.5 µM;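 active = inhibition above a per-plate limit, mean inhibition of low control wells plus 3 SD, cut at about 25% in these data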;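 also: 0% = DMSO wells with enzyme and 100% = wells lacking Arfgap1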
# Target sequence (Q62848 1-136 limits assumed): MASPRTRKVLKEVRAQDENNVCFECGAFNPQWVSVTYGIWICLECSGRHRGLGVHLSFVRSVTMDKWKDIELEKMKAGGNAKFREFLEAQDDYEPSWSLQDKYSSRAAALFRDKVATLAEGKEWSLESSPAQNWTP
#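 Assay system: Rat Arfgap1 GAP domain (His6, aa 1-136), purified enzyme | Buffer or medium: HEPES 25 mM pH 7.5, NaCl 150 mM, MgCl2, DTT | Schedule: GTP hydrolysis reaction 2 h at 25 °C | Signal: FP of antibody-bound GDP Alexa 633 tracer, ex 620/em 688 nm | Measure: Percent inhibition of Arfgap1-stimulated GTP hydrolysis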
# Starred values were filed as active, the others as inactive; . = no result given. An excerpt weighted towards active compounds, which were near 2.7% of everything screened.
SMILES,ASAP1 inh,PAFAH1B3 FP inh,PAFAH2 FP inh,pPAFAH inh,PAFAH1B2 FP inh,ARFGAP1 inhibitor
Cc1nn(CC(C)C(=O)N2CCN(S(=O)(=O)c3ccc(Cl)cc3)CC2)c(C)c1C (stereo not drawn),-5.3,-1.6,3.2,-4.6,25.8*,-6.3
Cc1ccc(C(=O)O)cc1-c1ccc(/C=C2/NC(=O)N(c3ccccc3)C2=O)o1,-12.2,12.1,20.5,28.9*,9.5,4.4
CSc1ccc(S(=O)(=O)NCc2ccc(Cl)cc2Cl)cc1,19.6,3.9,1.1,-0.8,29.2*,7.8
Cc1ccccc1CSc1nc2c(c(=O)[nH]1)CCCC2,.,.,.,50.5*,.,.
Cc1cc(Br)cn2c(Cc3cccc(F)c3)c(-c3ccco3)nc12,1.3,.,.,.,.,-1.8
CC(C)(c1ccc(O)c([N+](=O)[O-])c1)c1ccc(O)c([N+](=O)[O-])c1,-1.6,1.3,0.6,.,26.0*,3.2
CCCCCCC(=O)O,3.5,9.7,-1.0,1.0,0.6,-6.7
COc1cccc(CNC(=O)CCC2CCCN(C(=O)Cc3ccccc3F)C2)c1 (stereo not drawn),-7.0,5.1,5.7,0.0,-1.0,-3.5
COc1cccc(/C=N/NC(=S)NC2CC3CCC2C3)c1OC (stereo not drawn),-7.0,-1.3,22.0,3.2,6.3,4.4
COc1ccc(NS(=O)(=O)c2cccc(C(=O)N3CCCCCC3)c2)cc1,1.4,9.1,-1.1,31.1*,8.0,9.7
CCCCCCCCN1C(=O)[C@H](CC(=O)NCc2cccc(C(F)(F)F)c2)C[C@@]2(C(=O)OCC)CCCC=C12,6.2,.,.,.,.,0.3
COc1ccc2cc(/C=N/NC(=O)CN(c3ccccc3OC)S(=O)(=O)c3ccccc3)c(Cl)nc2c1,-5.7,.,.,.,.,10.5
OCCCn1c(CCNc2nc(-c3ccc(Cl)cc3)cs2)nc2cc(C(F)(F)F)ccc21,0.8,5.4,5.7,6.9,27.1*,5.6
COC(=O)c1cc2c(c3c4cc(OC)ccc4n(S(=O)(=O)c4cccc(C)c4)c13)C(=O)N(Cc1ccc(C(F)(F)F)cc1)C2,-8.7,.,.,.,.,2.2
O=C(/C=C/[C@H]1O[C@@H](n2ccc(=O)[nH]c2=O)[C@H](O)[C@@H]1O)NCc1cccs1,-4.4,.,.,.,.,-2.4
CC1CCN(C(=O)COC(=O)Cc2ccc(Br)cc2)CC1,-0.1,5.5,0.7,28.5*,11.3,7.8
Fc1ccc(-c2n[nH]c(=S)n2Cc2ccccc2)cc1,.,7.6,-5.0,2.0,28.2*,.
Oc1c(Br)cc(Br)cc1C=Nc1cccc2ncccc12,15.4,8.4,13.9,27.8*,3.8,-11.8
CC(=O)Nc1cccc(-c2cc(-c3c(Cl)cccc3Cl)no2)c1,4.5,-2.1,-1.6,28.4*,-0.3,3.1
c1ccc(Nc2ccnc(Nc3ccccc3)n2)cc1,0.8,5.7,1.0,2.5,5.3,13.4
COc1ccccc1NC(=O)c1ccc(NC(=O)COC(=O)c2ccc(O)cc2)cc1,0.2,1.6,49.6*,25.6*,-4.0,0.4
CC(=O)N1CCOc2ccc(S(=O)(=O)NCc3ccc(C)cc3)cc21,-8.5,10.9,0.8,3.5,33.7*,0.1
COc1ccc(CCNC(=O)c2ccc(CSc3ccccc3)o2)cc1,-13.8,0.3,-3.6,25.2*,16.0,-13.3
O=C(COC(=O)c1cc(-c2cccs2)nn1-c1ccccc1)Nc1ccc(F)c([N+](=O)[O-])c1,4.8,-15.5,36.0*,25.4*,-6.4,1.1
COc1ccc([C@@H]2CC=C(C(=O)O)[C@H](c3ccc(F)cc3)N2S(=O)(=O)c2ccc(Cl)cc2)cc1,-5.8,4.4,3.6,1.6,28.7*,-11.3
SMILES,ASAP1 inh,PAFAH1B3 FP inh,PAFAH2 FP inh,pPAFAH inh,PAFAH1B2 FP inh,ARFGAP1 inhibitor
C#CCn1c(=NC(=O)c2ccc(Br)s2)sc2cccc(OC)c21,-10.7,-8.8,-9.1,-1.6,-3.8,-5.0
O=C(COC(=O)Cc1c(F)cccc1Cl)NNC(=O)c1ccccc1,6.1,-1.0,6.1,4.4,4.7,-11.2
Cc1cc(CSc2nc(C)cc(=O)[nH]2)c2ncccc2c1,6.3,11.8,0.1,4.9,7.8,8.9
CCc1ccc2cc3c(cc2n1)C(=O)c1ccccc1-3,-0.2,.,.,.,.,-5.2
CCNc1ccccc(C(=O)/C=C/c2ccc3c(c2)OCO3)c1=O,-1.5,8.2,29.9*,31.7*,5.5,-14.6
Nc1ccn([C@@H]2O[C@H](C(=O)N[C@H](Cc3ccccc3)C(=O)N[C@H]3CCCCNC3=O)[C@@H](O)[C@H]2O)c(=O)n1,-5.5,.,.,.,.,11.7
COc1ccc([C@H]2CC(=O)C=C(c3cc(OC)ccc3OC)C2)cc1,-7.1,-2.1,-0.2,-0.8,1.0,-11.1
CC(NC(=O)c1cc2cc(Br)ccc2oc1=N)c1ccccc1 (stereo not drawn),-3.3,1.9,9.3,6.5,37.0*,7.9
COc1ccc(NC(=O)C(OC(=O)Cn2cnc3c2c(=O)n(C)c(=O)n3C)c2ccccc2)cc1Cl (stereo not drawn),11.5,7.6,-3.3,.,-1.6,5.3
O=C(COC(=O)c1cccc(Br)c1)NC1CCCCCCC1,-2.2,.,.,.,.,0.2
CCC(C)(C)C1CCC2(CC1)NC(=O)N(CC(=O)N1CCN(C(=O)c3ccco3)CC1)C2=O (stereo not drawn),-1.8,1.9,0.2,1.7,24.7*,1.3
CC1(OC(=O)c2cccs2)C(=O)C=C2C=C3CCCN3C=C2C1=O (stereo not drawn),.,10.9,22.4,28.4*,6.6,.
Cc1ccc(CNS(=O)(=O)c2ccc3c(c2)OCCO3)cc1,0.4,5.9,6.2,5.3,26.9*,-4.2
Cc1ccc(S(=O)(=O)NCc2cn3c(C)csc3n2)cc1,-0.9,-2.2,0.6,-1.5,3.4,-0.1
C=CCn1c(SCC(=O)c2ccc(O)c(O)c2)nnc1-c1ccc(C)cc1,8.8,10.4,27.9,27.7*,1.2,-2.8

# Screening data deposited in PubChem by The Scripps Research Institute Molecular Screening Center.
